# Data: ChEMBL document CHEMBL5154772, “Biological Investigation of a Water-Soluble Isoginkgetin-Phosphate Analogue, Targeting the Spliceosome with In Vivo Antitumor Activity” (J Med Chem, 2022)
# Tests used:
# [1] = Toxicity in C57BL/6 mouse assessed as change in body weight at 250 mg/kg, ip administered as single dose and measured after 15 days (reference value: 23.5 to 24.2 g); assay type: organism-based; conditions: in vivo, 360 h, time 15 day
# Procedure, shortened: (§1)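 Female C57BL/6 mice given one IP injection of 100 µL, at 50, 100, 250 or 500 mg/kg in sterile PBS, two mice per dose; PBS-injected controls. Behaviour checked right after and at 30 min. Body weight recorded every 2–3 days for 15 days, then liver, spleen and kidneys weighed.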
# [2] = Antitumour activity against mouse wild type MCA-205 cells implanted in C57BL/6 mouse assessed as tumor size by measuring cell killing at 5 mg/kg, IT administered starting from day 7 post inoculation and thrice a week for 2 weeks; assay type: functional
# Procedure, shortened: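 Female C57BL/6 mice (6 weeks old) given subcutaneous MCA205 WT fibrosarcoma in the right flank. From day 7 after inoculation, 5 mg/kg given intratumorally three times per week for two weeks; untreated controls. Tumour area recorded every 3–4 days until ethical endpoints, then tumour size at killing. Groups compared by one-way ANOVA.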
# [3] = Cmax in Beagle dog at 26.76 mg/kg, iv administered as single dose measured up to 24 hrs; assay type: ADME, organism-based, Canis lupus familiaris; set-up: time < 24 hrs, dose 26.76 mg/kg, route iv; conditions: in vivo
# Procedure, shortened: (§2)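 Single intravenous dose. Mice were male C57BL/6J, 12 per route; tail-vein blood was collected under sodium heparin, with 3 mice sampled at each pair of times (0.083/2, 0.25/4, 0.5/8, 1/24 h). Dogs were male beagles (n=3); jugular blood was collected under K2 EDTA predose and at 0.083, 0.25, 0.5, 1, 2, 4, 6, 8 and 24 h. Plasma was prepared from the samples.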
# [4] = Metabolic stability in mouse liver microsomes assessed as parent compound remaining incubated for 45 mins in absence of NADPH by HPLC-MS/MS analysis; assay type: ADME, Microsome; conditions: read-out: Stability
# Procedure, shortened: (§3)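 Incubation with mouse or human liver microsomes for 45 min, with or without NADPH. Remaining parent compound was quantified over time by HPLC-MS/MS and expressed as % remaining; intrinsic clearance is given in μL/min/mg protein.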
# [5] = Toxicity in C57BL/6 mouse assessed as change in body weight at 50 mg/kg, ip administered as single dose and measured after 15 days (reference value: 23.5 to 24.2 g); assay type: organism-based; conditions: in vivo, 360 h, time 15 day; procedure, shortened: as §1
# [6] = Metabolic stability in human liver microsomes assessed as parent compound remaining incubated for 45 mins in absence of NADPH by HPLC-MS/MS analysis; assay type: ADME, Microsome; conditions: read-out: Stability; procedure, shortened: as §3
# [7] = Total clearance in C57BL/6J mouse at 0.711 mg/kg, iv administered as single dose measured up to 24 hrs; assay type: ADME, organism-based; conditions: in vivo; procedure, shortened: as §2
# [8] = Oral bioavailability in C57BL/6J mouse at 9.103 mg/kg administered as single dose measured up to 24 hrs; assay type: ADME, organism-based; conditions: in vivo
# [9] = Total clearance in Beagle dog at 26.76 mg/kg, iv administered as single dose measured up to 24 hrs; assay type: ADME, organism-based, Canis lupus familiaris; conditions: in vivo; procedure, shortened: as §2
# [10] = AUC(0 to t) in C57BL/6J mouse at 9.103 mg/kg, ip administered as single dose measured up to 24 hrs; assay type: ADME, organism-based; set-up: time < 24 hrs, dose 9.103 mg/kg, route ip; conditions: in vivo
# Procedure, shortened: (§4)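 Single intraperitoneal dose in male C57BL/6J mice (12 per route). Tail-vein blood was collected under sodium heparin for plasma, with 3 mice sampled at each pair of times: 0.083/2, 0.25/4, 0.5/8 and 1/24 h. F denotes bioavailability.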
# [11] = Toxicity in C57BL/6 mouse assessed as change in kidney weight at 250 mg/kg, ip administered as single dose and measured after 15 days (reference value: 0.3 g); assay type: organism-based; conditions: in vivo, 360 h, time 15 day; procedure, shortened: as §1
# [12] = Antiproliferative activity against mouse MCA-205 cells assessed as decrease in cell viability at 10 uM measured after 72 hrs by MTT based colorimetric assay; assay type: functional
# [13] = Plasma protein binding in mouse at 2 uM by rapid equilibrium dialysis based LC-MS/MS analysis; assay type: ADME, cell-free; conditions: read-out: PPB (converted)
# Procedure, shortened: (§5)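 Binding was measured at 2 μM in triplicate by rapid equilibrium dialysis (8K MWCO). Quantification was by UPLC-MS/MS on a phenyl column in positive ESI MRM mode (m/z 727>567), with an ammonium formate pH 5 / 1,5-DMHA mobile phase at 50 °C. Both unbound fraction (fu) and % bound are reported.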
# [14] = target: Delta-type opioid receptor (Homo sapiens) (UniProt P41143); assay: Antagonist activity at OPRD1 (unknown origin) at 10 uM; assay type: functional; set-up: scale not given: the % may be the effect or the level left; conditions: filed as antagonist
# Delta-type opioid receptor (Homo sapiens), sequence (P41143 whole entry): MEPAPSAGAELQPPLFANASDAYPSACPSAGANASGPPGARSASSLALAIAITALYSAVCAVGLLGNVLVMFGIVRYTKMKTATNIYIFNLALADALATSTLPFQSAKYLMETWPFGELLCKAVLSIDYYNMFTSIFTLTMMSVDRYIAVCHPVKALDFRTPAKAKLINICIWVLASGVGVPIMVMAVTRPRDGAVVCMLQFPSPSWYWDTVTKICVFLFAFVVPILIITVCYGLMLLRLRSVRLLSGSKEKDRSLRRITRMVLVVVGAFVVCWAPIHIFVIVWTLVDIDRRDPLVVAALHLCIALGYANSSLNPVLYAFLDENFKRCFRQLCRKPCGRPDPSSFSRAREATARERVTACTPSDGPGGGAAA
# Procedure, shortened: (§6)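 Single-concentration safety screen at 10 μM across a 47-target panel. GPCRs were run in antagonist mode and enzymes in inhibitor mode.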
# [15] = target: cGMP-inhibited 3',5'-cyclic phosphodiesterase 3A (Homo sapiens) (UniProt Q14432); assay: Inhibition of PDE3A (unknown origin) at 10 uM; procedure, shortened: as §6
# cGMP-inhibited 3',5'-cyclic phosphodiesterase 3A (Homo sapiens), sequence (Q14432 whole entry): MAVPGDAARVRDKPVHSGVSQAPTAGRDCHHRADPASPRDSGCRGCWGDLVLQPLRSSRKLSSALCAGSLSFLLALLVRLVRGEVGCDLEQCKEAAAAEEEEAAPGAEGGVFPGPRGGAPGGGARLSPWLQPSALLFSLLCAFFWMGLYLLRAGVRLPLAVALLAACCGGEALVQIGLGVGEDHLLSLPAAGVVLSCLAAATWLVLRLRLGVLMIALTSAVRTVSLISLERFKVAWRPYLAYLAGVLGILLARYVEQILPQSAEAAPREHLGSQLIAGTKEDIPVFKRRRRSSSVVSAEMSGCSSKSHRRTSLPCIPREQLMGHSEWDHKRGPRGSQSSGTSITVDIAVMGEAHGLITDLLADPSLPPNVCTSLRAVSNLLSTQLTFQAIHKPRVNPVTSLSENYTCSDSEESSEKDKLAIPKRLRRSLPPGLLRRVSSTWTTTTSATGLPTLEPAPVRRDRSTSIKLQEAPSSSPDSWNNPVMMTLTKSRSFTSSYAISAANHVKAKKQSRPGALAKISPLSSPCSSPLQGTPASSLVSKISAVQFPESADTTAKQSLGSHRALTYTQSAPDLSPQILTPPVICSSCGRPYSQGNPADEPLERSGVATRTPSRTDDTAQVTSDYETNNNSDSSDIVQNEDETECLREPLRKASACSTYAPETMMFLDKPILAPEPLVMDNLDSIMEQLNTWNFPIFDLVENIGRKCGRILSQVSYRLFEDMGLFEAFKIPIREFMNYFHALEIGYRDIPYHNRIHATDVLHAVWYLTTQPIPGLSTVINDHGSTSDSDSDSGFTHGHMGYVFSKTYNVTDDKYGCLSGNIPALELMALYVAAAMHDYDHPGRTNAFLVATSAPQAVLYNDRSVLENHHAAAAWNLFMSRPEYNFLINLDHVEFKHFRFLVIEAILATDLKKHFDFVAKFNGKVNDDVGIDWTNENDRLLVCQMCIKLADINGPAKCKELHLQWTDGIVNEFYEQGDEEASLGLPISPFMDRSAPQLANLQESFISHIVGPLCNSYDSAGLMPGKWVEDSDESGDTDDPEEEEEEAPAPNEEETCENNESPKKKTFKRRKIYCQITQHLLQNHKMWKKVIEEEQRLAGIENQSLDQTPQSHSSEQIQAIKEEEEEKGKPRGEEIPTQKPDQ
# [16] = Plasma protein binding in human at 2 uM by rapid equilibrium dialysis based LC-MS/MS analysis; assay type: ADME, cell-free; conditions: read-out: PPB (converted); procedure, shortened: as §5
# [17] = Acute toxicity in C57BL/6 mouse assessed as mortality at 500 mg/kg, ip administered as single dose and measured after 15 days; assay type: organism-based; conditions: in vivo, 360 h, time 15 day
# Procedure, shortened: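 Single intraperitoneal injection (100 µL) into female C57BL/6 mice, with IP2 diluted in sterile PBS at 50, 100, 250 or 500 mg/kg; PBS-treated controls. Behaviour watched right after and at 30 min. Body weight followed every 2–3 days for 15 days. Euthanasia criterion was weight loss ≥20%. Liver, spleen and kidney weights taken at day 15.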
# [18] = Half life in Beagle dog at 26.76 mg/kg, iv administered as single dose measured up to 24 hrs; assay type: ADME, organism-based, Canis lupus familiaris; conditions: in vivo; procedure, shortened: as §2
# [19] = AUCextra in C57BL/6J mouse at 0.711 mg/kg, iv administered as single dose measured up to 24 hrs; assay type: ADME, organism-based; conditions: in vivo; procedure, shortened: as §2
# [20] = Half life in C57BL/6J mouse at 0.711 mg/kg, iv administered as single dose measured up to 24 hrs; assay type: ADME, organism-based; conditions: in vivo; procedure, shortened: as §2
# [21] = Toxicity in C57BL/6 mouse assessed as change in spleen weight at 500 mg/kg, ip administered as single dose and measured after 15 days (reference value: 0.1 to 0.2 g); assay type: organism-based; conditions: in vivo, 360 h, time 15 day; procedure, shortened: as §1
# [22] = Toxicity in C57BL/6 mouse assessed as change in kidney weight at 50 mg/kg, ip administered as single dose and measured after 15 days (reference value: 0.3 g); assay type: organism-based; conditions: in vivo, 360 h, time 15 day; procedure, shortened: as §1
# HUVEC = assay: Antiproliferative activity against human HUVEC cells assessed as decrease in cell viability at 10 uM measured after 72 hrs by MTT based colorimetric assay; assay type: functional
# [23] = Plasma protein binding in human assessed as unbound fraction at 2 uM by rapid equilibrium dialysis based LC-MS/MS analysis; assay type: ADME, cell-free; procedure, shortened: as §5
# [24] = Metabolic stability in mouse liver microsomes assessed as parent compound remaining incubated for 45 mins in presence of NADPH by HPLC-MS/MS analysis; assay type: ADME, Microsome; conditions: read-out: Stability; procedure, shortened: as §3
# [25] = Toxicity in C57BL/6 mouse assessed as change in spleen weight at 50 mg/kg, ip administered as single dose and measured after 15 days (reference value: 0.1 to 0.2 g); assay type: organism-based; conditions: in vivo, 360 h, time 15 day; procedure, shortened: as §1
# [26] = Metabolic stability in human liver microsomes assessed as intrinsic clearance incubated for 45 mins by HPLC-MS/MS analysis; assay type: ADME, Microsome; conditions: read-out: CLH; procedure, shortened: as §3
# [27] = Cmax in C57BL/6J mouse at 9.103 mg/kg, ip administered as single dose measured up to 24 hrs; assay type: ADME, organism-based; set-up: time < 24 hrs, dose 9.103 mg/kg, route ip; conditions: in vivo; procedure, shortened: as §4
smiles,measurement,setting,value
COc1ccc(-c2cc(=O)c3c(O)cc(OP(=O)([O-])[O-])c(-c4cc(-c5cc(=O)c6c(O)cc(OP(=O)([O-])[O-])cc6o5)ccc4OC)c3o2)cc1.[Na+].[Na+].[Na+].[Na+],Activity,[1],19.1 g
same,Activity,[2],50%
same,Cmax,[3],272 µg/mL
same,remaining at 0.75 h,[4],72.4%
same,Activity,[5],19.5 g
same,remaining at 0.75 h,[6],64.7%
same,clearance,[7],133 mL/min/kg
same,bioavailability,[8],86%
same,clearance,[9],0.69 mL/min/kg
same,AUC(0-t) at 24 h,[10],982 ng·h/mL
same,Activity,[11],0.1 g
same,Activity,[12],20%
same,fraction unbound at 2 µM,[13],0.019
same,Activity,[14],53%
same,inhibition,[15],84.8%
same,fraction unbound at 2 µM,[16],0.017
same,Activity,[17],Non-Toxic
same,half-life,[18],228 min
same,%AUCextra,[19],15.2%
same,half-life,[20],66 min
same,Activity,[21],0.1 g
same,Activity,[22],0.3 g
same,Activity,HUVEC,25%
same,fraction unbound at 2 µM,[23],0.02
same,remaining at 0.75 h,[24],82.3%
same,Activity,[25],0.1 g
same,microsomal CLint,[26],11 µL/min/mg
same,Cmax,[27],2080 ng/mL
